Measured values gathered from unrelated publications.
Compare with care: the assays were run in different laboratories.
GCGR: Glucagon receptor (GCGR, Homo sapiens, UniProt P47871)
Mc1r: Melanocyte-stimulating hormone receptor (Mc1r, Mus musculus, UniProt Q01727)
PSMB8: Proteasome subunit beta type-8 (PSMB8, Homo sapiens, UniProt P28062)

SMILES | target | assay | conditions | endpoint | value
N#Cc1ccc(COc2cccc(C3CCN(Cc4nc5ccc(C(=O)O)cc5n4C[C@@H]4CCO4)CC3)n2)c(F)c1 | GCGR | cAMP, agonist |  | EC50 | > 20000 nM
CSCC[C@H](NC(=O)[C@@H](NC(=O)[C@@H](N)Cc1ccc(O)cc1)C(C)C)C(=O)NCC(=O)N[C@@H](Cc1c[nH]cn1)C(=O)N[C@@H](Cc1ccccc1)C(=O)N[C@@H](CCCNC(=N)N)C(=O)N[C@@H](Cc1c[nH]c2ccccc12)C(=O)N[C@@H](CC(=O)O)C(=O)O | Mc1r | reporter gene, agonist |  | EC50 | 430 nM
CCCCN1CCC(COC(=O)c2ccc(N)c(OCF)c2)CC1 | Muscarinic acetylcholine receptor M3 (CHRM3, Homo sapiens, UniProt P20309) | cell-free assay, radioligand |  | Ki | 1380 nM
Cc1ncc(C(=O)N[C@@H](CC(C)C)C(=O)N[C@@H](CCC2CCCCC2)C(=O)N[C@H](/C=C/S(C)(=O)=O)Cc2ccc(CN)cc2)s1 | PSMB8 | enzyme activity, inhibitor | lysate | IC50 | 3.98 µM
CC[C@H](C)[C@H](NC(=O)[C@H](CO)NC(=O)[C@H](Cc1ccc(O)cc1)NC(=O)[C@H](CC(=O)O)NC(=O)[C@H](CO)NC(=O)[C@@H](NC(=O)[C@H](Cc1ccccc1)NC(=O)[C@@H](NC(=O)CNC(=O)[C@H](CCC(=O)O)NC(=O)[C@H](C)NC(=O)[C@@H](N)Cc1ccc(O)cc1)[C@@H](C)O)[C@@H](C)CC)C(=O)N[C@@H](C)C(=O)N[C@@H](CCSC)C(=O)N[C@@H](CC(=O)O)C(=O)N[C@@H](CCCCN)C(=O)N[C@H](C(=O)N[C@@H](Cc1c[nH]cn1)C(=O)N[C@@H](CCC(N)=O)C(=O)N[C@@H](CCC(N)=O)C(=O)N[C@@H](CC(=O)O)C(=O)N[C@@H](Cc1ccccc1)C(=O)N[C@H](C(=O)N[C@@H](CC(N)=O)C(=O)N[C@@H](Cc1c[nH]c2ccccc12)C(=O)N[C@@H](CC(C)C)C(=O)N[C@@H](CC(C)C)C(=O)N[C@@H](C)C(=O)N[C@@H](CCC(N)=O)C(=O)N[C@@H](CCCCN)C(=O)NCC(=O)N[C@@H](CCCCN)C(=O)N[C@@H](CCCCN)C(=O)N[C@@H](CC(N)=O)C(=O)N[C@@H](CC(=O)O)C(=O)N[C@@H](Cc1c[nH]c2ccccc12)C(=O)N[C@@H](CCCCN)C(=O)N[C@@H](Cc1c[nH]cn1)C(=O)N[C@@H](CC(N)=O)C(=O)N[C@H](C(=O)N[C@H](C(=O)N[C@@H](CCC(N)=O)C(=O)O)[C@@H](C)O)[C@@H](C)CC)C(C)C)[C@@H](C)CC | GCGR | reporter gene, agonist, luciferase |  | EC50 | 501 nM
CC1=C(/C=C/C(C)=C/C=C/C(C)=C/C=O)C(C)(C)CCC1 | Cellular retinoic acid-binding protein 2 (CRABP2, Homo sapiens, UniProt P29373, L122E/R112L/R133K) | binding, fluorescence |  | Kd | 1.36 nM
CC(C)C[C@H](NC(=O)CN1CCOCC1)C(=O)N[C@@H](CC(C)C)C(=O)N[C@H](/C=C/S(C)(=O)=O)Cc1ccc(CN)cc1 | PSMB8 | enzyme activity, inhibitor | lysate | IC50 | > 10 µM
N=C(N)NCCC[C@H](NC(=O)[C@H](CC(=O)O)NC(=O)[C@@H](N)Cc1c[nH]c2ccccc12)C(=O)N[C@@H](Cc1ccccc1)C(=O)NCC(=O)O | Mc1r | reporter gene, agonist |  | EC50 | > 100000 nM
CCOc1ccc2c(-c3cc(C)nc(Nc4cc(OC)cc(C(F)(F)F)c4)n3)cnn2n1 | Dual specificity tyrosine-phosphorylation-regulated kinase 1A (DYRK1A, Homo sapiens, UniProt Q13627) | enzyme activity, inhibitor |  | IC50 | > 10 µM
Cc1ncc(C(=O)N[C@@H](CC2CCCCC2)C(=O)N[C@@H](CC2CCCCC2)C(=O)N[C@H](/C=C/S(C)(=O)=O)Cc2ccc(CN)cc2)s1 | PSMB8 | enzyme activity, inhibitor | lysate | IC50 | > 10 µM
CCCC[C@H](NC(=O)[C@@H](NC(=O)[C@@H](N)Cc1ccc(O)cc1)C(C)C)C(=O)NCC(=O)N[C@@H](Cc1c[nH]cn1)C(=O)N[C@@H](Cc1ccccc1)C(=O)N[C@@H](CCCN=C(N)N)C(=O)N[C@@H](Cc1c[nH]c2ccccc12)C(=O)N[C@@H](CC(=O)O)C(=O)N[C@@H](CCCN=C(N)N)C(=O)N[C@@H](Cc1ccccc1)C(=O)NCC(=O)O | Mc1r | reporter gene, agonist |  | EC50 | 390 nM
Cc1ncc(C(=O)N[C@@H](CC(C)C)C(=O)N[C@@H](CC2CCCC3CCCCC32)C(=O)N[C@H](/C=C/S(C)(=O)=O)Cc2ccc(CN)cc2)s1 (some centres unmarked) | PSMB8 | enzyme activity, inhibitor | lysate | IC50 | > 10 µM
CSCC[C@H](NC(=O)[C@@H](NC(=O)[C@@H](N)Cc1ccc(O)cc1)C(C)C)C(=O)NCC(=O)O | Mc1r | reporter gene, agonist |  | EC50 | > 100000 nM
CN1CCN(c2ccc(Nc3ncc4cc(C#N)c(=O)n(C5CCCC5)c4n3)cc2)CC1 | Dual specificity tyrosine-phosphorylation-regulated kinase 1B (DYRK1B, Homo sapiens, UniProt Q9Y463) | enzyme activity, inhibitor |  | IC50 | 0.238 µM
